ChEMBL document CHEMBL4513216, “Probing the Open Global Health Chemical Diversity Library for Multistage-Active Starting Points for Next-Generation Antimalarials” (ACS Infect Dis, 2020)

Test: Toxicity liver stage against HepG2, at 10uM
Format: cell-based
Parameters: test concentration 10 uM, cell line HepG2-A16-CD81EGFP
Details: human, HepG2-A16-CD81EGFP cells; read-out: INHIBITION
Outline: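 Uninfected HepG2-A16-CD81EGFP cells, 3 × 10^3 per well, 1536-well, plated on prespotted compound at 10 μM final, parasite-free screening media added to match infected plates; puromycin 10 μM positive, DMSO 0.5% negative; run in parallel with 48 h PbLuc assay at 37 °C, 5% CO2; viability by CellTiter-Glo luminescence, normalized to controls.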

Point of comparison: `COCCN1C(=O)CC(c2cccnc2)C12CCN(C)CC2` (stereo not drawn), cytotoxicity at 10 µM -97.6%. Against it:
- O[C@@H]1C[C@@H](c2nc(-c3ccccc3)no2)N(C2CCOCC2)C1 — higher, -1.83%
- Cc1ccc(CN[C@@H]2CO[C@H](CNS(=O)(=O)c3ccccc3)[C@H]2O)cc1 — higher, -10.1%
- COc1ccc(Nc2nc(N)c(C(C)=O)s2)cc1OC — higher, 1.8%
- Cc1cc(N2CCCC2)nc(N(C)CCO)c1C#N — higher, 0.252%
- Cc1cccc(N2CCN(S(=O)(=O)CCN)CC2)c1 — higher, 0.0723%
- O=S(=O)(NCC1CCN(c2cnccn2)CC1)C1CC1 — higher, 11.3%
- O=C(Cn1ccc2ccccc21)Nc1cc(N2CCCC2)ncn1 — higher, 4.24%
- O=C(CSC1CCCC1)N1CCN(c2ccc(-n3cncn3)nn2)CC1 — higher, 6.93%
- CCN(C)C(=O)c1ncn2c(C3CCN(S(C)(=O)=O)CC3)ccnc12 — higher, -3.68%
- CC(=O)N1CCC2(CC1)C(=O)N(C)c1c(F)cccc12 — higher, -11.2%
- CC(C)N(C)Cc1cnc2n1CCN(Cc1cccc(C#N)c1)C2 — higher, 7.48%
- CCOCC1CN(C(=O)C2=CCCC2)Cc2cnn(C)c21 (stereo not drawn) — higher, 1.49%
- CCOC(=O)c1ccc(NC(=O)c2c(O)nc3c(c2O)CCCC3)cc1 — higher, 8.46%
- Cc1cccc(NC(=O)Cc2cnc3n(C)c(=O)[nH]c(=O)n23)c1 — higher, -5.17%
- O=C(c1ccnnc1)N1CCC2(CC1)CC(N1CCOCC1)C2 — higher, 6.97%
- CC(C)(C)NC(=O)c1ccn(COc2ccccc2Cl)n1 — higher, 10.7%
- CSc1ccc(CNc2n[nH]c(C)n2)cc1 — higher, -3.58%
- CCn1cc(NC(=O)c2c(C)nn(C)c2C)c(C(N)=O)n1 — higher, 0.946%
- CCOCCCNc1ncc(-c2onc(C)c2C)c(-c2ccco2)n1 — higher, 10.2%
- CN(C)C(=O)C1CCc2nnc(CNC(=O)c3ccc(Cl)cc3Cl)n21 (stereo not drawn) — higher, 7.61%
- CC(C)(C)n1cc(C#N)cc1NC(=O)CCS(=O)(=O)C1CCCC1 — higher, -0.935%
- CC(C)CCN1CCN(c2ncnc3nc(N)ccc23)CC1 — higher, 11.5%
- CC(C(N)=O)N1CCN(c2ncc(Cl)cn2)CC1 (stereo not drawn) — higher, -1.26%
- Cc1nn(C)c(Cl)c1C(=O)NCC1(C(N)=O)CCOCC1 — higher, 1.64%
- CCCc1nnc(SCC(=O)Nc2cc(C(C)(C)C)nn2C)[nH]1 — higher, 10.7%
- CC(C)(C)NC(=O)N1CCN2C(=O)OCC2C1 (stereo not drawn) — higher, -1.96%
- O=C(NC1CCN(c2ccccc2OC(F)F)C1)c1cccnc1 (stereo not drawn) — higher, 6.89%
- CCSc1cc(C(=O)NC2CCN(C(=O)c3ccncc3)CC2)ccn1 — higher, 5.88%
- CC(C)(C)C(=O)NCCCC(=O)NC(C)(C)c1ccc2c(c1)OCO2 — higher, 12.1%
- O=C(CCCn1cncn1)NC1(c2cccc(Br)c2)CC1 — higher, 9.57%
- CCc1cnc(CN(C)C2CCN(CC3CCN(C(C)=O)CC3)C2)o1 (stereo not drawn) — higher, 4.84%
- N#Cc1ccccc1N1CCC(Nc2nccnc2C#N)CC1 — higher, 12.9%
- O=S(=O)(NCC1CCOC1)N1CCc2ccccc2C1 (stereo not drawn) — higher, -4.06%
- CNC(=O)c1cccc(NC(=O)CN2CCN(S(C)(=O)=O)CC2)c1 — higher, 1.82%
- CS(=O)(=O)NC[C@H]1OC[C@@H]2CN(Cc3cccnc3)CC[C@@H]21 — higher, 12.7%
- c1cc(CN2CC[C@@H]3CN(c4cncnc4)C[C@@H]3C2)ccn1 — lower, -116%
- CC(C)OC[C@H]1CCC[C@]12CN(C(=O)C1CCOCC1)CCO2 — lower, -99.1%
- COCC(=O)N1CC[C@@H](N2CCOCC2)[C@@H]1Cc1cccnc1 — higher, -95.5%
- O=S(=O)(c1ccccc1)N1CCC[C@]2(C[C@@H](OCC3CC3)CO2)C1 — higher, -69.2%
- Cn1cc(CN2CCC3(CCCCN3S(C)(=O)=O)CC2)cn1 — higher, -76.9%
- CSc1ccc(-c2nc(CN3CCCC(CNC(C)=O)C3)c(C)o2)cc1 (stereo not drawn) — higher, 2.32%
- CSCCCN1C[C@H](NC(=O)c2ccc(C#N)nc2)[C@@H](C2CC2)C1 — higher, 2.72%
- CC(CCN1CCCn2nc(CNS(C)(=O)=O)cc2C1)c1ccccc1 (stereo not drawn) — higher, 8.85%
- CCc1cc(NCC(O)CN2CCCCC2)ncn1 (stereo not drawn) — higher, -0.714%
- OCC1CCCCN1Cc1cc(O)c2cccc(F)c2n1 (stereo not drawn) — higher, -0.357%
- Cc1ccc(-c2cn[nH]c2C2CCCN(c3ncccn3)C2)cc1 (stereo not drawn) — higher, 87.3%
- CCCc1nc(N2CCN(Cc3ccccn3)CC2)c2cnn(C)c2n1 — higher, 1.89%
- CC(=O)Nc1cccc(C(=O)N(C)C(C)Cc2cc(C)ccn2)c1 (stereo not drawn) — higher, 11%
- O=C1O[C@@H]2CN(C3CCOCC3)C[C@@H]2N1CCc1cccc(Cl)c1 — higher, -1.11%
- CC(C)Cc1nc(CO)n(-c2ccc3c(c2)OCCO3)n1 — higher, -1.86%
- CCC[C@@H]1CN(Cc2ccc3c(c2)OCCO3)C[C@H]1C(=O)O — higher, 0.324%
- CCC[C@H]1CN(S(C)(=O)=O)C[C@@H]1NC(=O)CCOCC — higher, 0.224%
- Cc1cc2nc(C(C)C)cc(N(C)CC3CCN(C(C)C)C3)n2n1 (stereo not drawn) — higher, 7.26%
- COc1cc(C(=O)N2CC(Oc3ccccc3Cl)C2)ccn1 — higher, -3.52%
- CC(C)CN1CC(c2nc(-c3ccc(F)cc3)c[nH]2)CC1=O (stereo not drawn) — higher, 6.8%
- O=C(O)c1cc(-c2ccoc2)cc(S(=O)(=O)NC2CC2)c1 — higher, -2.18%
- NC(=O)CN1CCCC(C(=O)N2CCC(Oc3ncccn3)CC2)C1 (stereo not drawn) — higher, -41.6%
- O=C(C1CCOc2ccccc2C1)N1Cc2cnn(CCO)c2C1 (stereo not drawn) — higher, 4.61%
- CCCS(=O)(=O)N1CCCC(CCC(=O)N(C)CCc2ccccn2)C1 (stereo not drawn) — higher, 5.02%
- CCc1oc(C(=O)NCCNS(C)(=O)=O)cc1CN1CCCC1 — higher, 5.53%
- O=C(O)c1ccnc(-c2ccnc(COc3ccccc3Cl)n2)c1 — higher, -9.86%
- Cc1nc(N2CCOc3ccc(CO)cc3C2)c2c(C)noc2n1 — higher, 2.18%
- CCCNc1ncc(CN2CCC3(CC2)CNC(=O)C3)cn1 — higher, -7.07%
- CCc1ncc2c(n1)CN(C(=O)Cc1cc(OC)cc(OC)c1)C2 — higher, 2.78%
- CC(C)N1CCCC(C(=O)NCCCc2cnn(C)c2)C1 (stereo not drawn) — higher, 17.1%
- Cc1[nH]ccc1C(=O)N[C@H]1CN(S(C)(=O)=O)C[C@@H]1C1CC1 — higher, 3.28%
- COc1ccc2nc(CNC(=O)c3cc(C(C)C)on3)[nH]c2c1 — higher, 0.0964%
- CCn1cnnc1CCNC(=O)CCNC(=O)c1ccccc1F — higher, 4.49%
- O=C(O)[C@@H]1CN(Cc2cc3c(cc2Cl)OCO3)C[C@H]1C1CC1 — higher, 0.0851%
- Cc1ccc(O)c(CN(Cc2ccccc2)Cc2nccs2)n1 — higher, 0.31%
- COCCNc1nc2c(c(N3CCn4nc(C)cc4C3)n1)CCNCC2 — higher, 7.8%
- COc1nc2c(cc1C(=O)NCCc1nc(C)c(C(=O)O)s1)CCC2 — higher, 13.3%
- CN(C)C[C@@H]1CN(C(=O)Cc2cccc(O)c2)C[C@@H]1CO — higher, 1.92%
- CC(C)Cc1ncc2c(n1)CN(C(=O)c1ccc(CN3CCCC3)o1)C2 — higher, -1.66%
- O=C(CN1CCOC(Cn2cccn2)C1)NCc1ccco1 (stereo not drawn) — higher, -14.6%
- CC(C)CN1CC(C(=O)NCc2ccnc(-n3cccn3)c2)CC1=O (stereo not drawn) — higher, -5.48%
- Cc1cc(C)c(CNC(=O)NCc2ccc(F)cc2)c(=O)[nH]1 — higher, -6.34%
- CN(CC(=O)NC1(C)CCS(=O)(=O)C1)Cc1ccc(F)c(F)c1 (stereo not drawn) — higher, -1.55%
- Cc1nn(C)c(N(C)C)c1CNCc1ccc(OCCN(C)C)cc1 — higher, -4.89%
- O=C(c1sccc1C1CC1)N1CCN(CC(F)(F)F)CC1 — higher, -1.58%
- O=C(O)c1cc(S(=O)(=O)Nc2cc(Cl)ccc2F)cc2c1OCCO2 — higher, -18.7%
- N#Cc1ccc(OCCNCCn2cccn2)cc1 — higher, -4.11%
- O=C(CCCNc1ncccn1)N1CCCC(n2cncn2)C1 (stereo not drawn) — higher, -4.56%
- Cc1nc(CNCC2CN(C3CC3)CCO2)cs1 (stereo not drawn) — higher, -10.1%
- Cc1cc(C(=O)N2CCCC(n3ccnc3)C2)c(C)n1C1CC1 (stereo not drawn) — higher, 1.19%
- Cc1noc(Cl)c1CC(=O)N1CCCC(n2cccn2)C1 (stereo not drawn) — higher, -6.14%
- CN(Cc1nnc(C2CC2)n1C)C1CCN(Cc2ccc(F)cc2)C1 (stereo not drawn) — higher, -7.17%
- CS(=O)(=O)N1CCC(NC(=O)COc2ccc(Cl)c(Cl)c2)CC1 — higher, -6.46%
- O=C1CC2(CCCNC2)C(=O)N1Cc1ccccc1 (stereo not drawn) — higher, 12.1%
- O=C1CO[C@@H]2CN(CC3CCOC3)C[C@H]2N1Cc1cccc(F)c1 (stereo partly drawn) — higher, -73.5%
- O=C(C[C@@H]1COC[C@H]2CN(C3CCC3)C[C@@H]12)NCc1cccnc1 — higher, 12.9%
- CN1CCc2c(CNc3ncccn3)n[nH]c2C1 — higher, -3.21%
- N#Cc1cccc(CN2CC3(CCCCN3c3cncnc3)CC2=O)c1 (stereo not drawn) — higher, 2.53%
- CCN(CC)Cc1cnc2n1CCN(Cc1c(C)noc1C)CC2 — higher, 11.2%
- N#Cc1ccc(N2CCC3(CCC(=O)N3Cc3cccnc3)CC2)nc1 — lower, -112%
- CN1CCN(Cc2cn3c(n2)CN(Cc2cccc(F)c2)CC3)CC1 — lower, -125%
- CN(C)CCN1C(=O)C2(CCN(CC3CC3)CC2)c2ccccc21 — lower, -120%
- CNC(=O)COC1COC2(CCN(c3ncccn3)CC2)C1 (stereo not drawn) — higher, -3.4%
- O=C(Nc1cnccn1)[C@H]1CO[C@H]2CCN(c3ncc(F)cn3)C[C@H]2C1 — higher, 1.2%
- CN(C)[C@@H]1CCN(S(=O)(=O)C2CC2)[C@H]1Cc1ccccc1 — higher, -7.46%
- CCc1ccc2c(C3CN(CC4CCC4)C3)ncn2c1 — higher, 7.11%
- O=C(NCC1CC2(CO1)CN(Cc1cccs1)C2)C1CCC1 (stereo not drawn) — higher, -94.1%
- O=C(Cc1ccccn1)N1CCC2(CC1)CN(c1ncccn1)CCO2 — higher, -74.3%
- O=C(COC[C@@]12CCC[C@@H]1CN(C1CCC1)C2)N1CCCC1 — lower, -110%
- O=C1C[C@@H]2CC[C@H](CN1)N2C1CCSCC1 — higher, 0.915%
- O=C(CCC1CCCC1)N1C[C@@H]2CC[C@H]1CN(Cc1ccncc1)C2 — higher, -3.76%
- CCOc1cccc(C(=O)N2C[C@@H]3CC[C@H]2CN(C(=O)C2CCC2)C3)c1 — higher, 5.73%
